# Measurements published in paper PMC8158046 (Oncoimmunology, 2021).
# Positions of bridges follow the written chain, without caps; N, C: chain ends. Chains are numbered I, II in the order given. No end group written: not given here.
# How the values were obtained:
# [1] = system: MCF-10A normal breast cells; assay: MCF-10A cell killing by FACS; assay type: cell-based, human; conditions: for spontaneous cell apoptosis (killing) of MCF-10A cells: 10 μg/ml, 4–6 days, PBMC+MCF-10A, N = 3, mean ± SD
# Procedure, shortened: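 MCF-10A cells were co-cultured with donor PBMCs (2x10^6/ml) plus test compound or scrambled peptide at 37°C, 5% CO2. Adherent cells were then detached. Anti-CD45 staining was used to exclude leukocytes, and apoptosis in the gated CD45-negative cells was measured by Annexin V/PI flow cytometry.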
# [2] = target: T1, CD45 receptor (Homo sapiens, UniProt P08575); assay type: cell-based; conditions: CD45 blocked with monoclonal antibody and blocking peptide, n = 5
# T1 sequence (P08575 195-577 limits assumed): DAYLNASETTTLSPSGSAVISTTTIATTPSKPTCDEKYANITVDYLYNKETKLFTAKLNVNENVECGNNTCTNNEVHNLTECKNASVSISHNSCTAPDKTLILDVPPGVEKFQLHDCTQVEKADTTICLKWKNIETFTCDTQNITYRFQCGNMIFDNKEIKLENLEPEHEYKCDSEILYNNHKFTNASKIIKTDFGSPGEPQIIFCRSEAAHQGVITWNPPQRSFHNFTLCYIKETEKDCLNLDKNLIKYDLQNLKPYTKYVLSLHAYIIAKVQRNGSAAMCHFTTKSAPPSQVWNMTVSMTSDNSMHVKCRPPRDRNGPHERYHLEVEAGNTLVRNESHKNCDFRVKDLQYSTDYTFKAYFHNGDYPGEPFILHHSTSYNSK
# [3] = system: MDA-MB-231 cells; assay: Tumor cell density by inverted microscope, MDA-MB-231; assay type: cell-based, human; conditions: 10 μg/ml; for effect on MDA-MB-231 tumor cells in the absence of PBMCs: monolayer without PBMC, microscope
# Procedure, shortened: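 Tumor cells (MDA-MB-231 or MDA-MB-468, 4x10^5/2 ml) were plated overnight, then cultured with or without donor PBMCs (2x10^6/ml). Test compound or scrambled peptide was added at 10 µg/ml at 37°C, 5% CO2. Wells were washed once with PBS and cell density was documented by inverted light microscopy.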
# [4] = system: PBMCs from healthy female donors co-cultured with MDA-MB-231; assay: FACS of activated PBMC sub-populations in co-cultures with MDA-MB-231; assay type: cell-based, human
# Procedure, shortened: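 Lymphocytes were recovered from tumor/PBMC co-cultures; samples with >98% CD45+ cells were used. Cells (0.5x10^6/50 µl PBS) were stained for CD4, CD8, CD56, NKG2D, CD14, CD69, CD57 and CD137. Gated live cells were analysed by flow cytometry; mean ± SD reported, ANOVA with Tukey-Kramer.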
# [5] = system: MDA-MB-231 xenograft; assay: MDA-MB-231 tumor xenograft in nude mice given human PBMCs; assay type: in vivo, BALB/C nude mice; conditions: for increase in human IFN-γ secretion in serum versus S-C24D group: 13 days after PBMC administration, p <0.05
# Procedure, shortened: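 Female BALB/c nude mice (5–6 weeks) received 4x10^6 MDA-MB-231 cells s.c. in the right flank. At ~100 mm3 (day 6) they were randomized. Human PBMCs from 2 female donors were pre-incubated 5 min with test compound, scrambled peptide or PBS, then given IV. Treatment (60 or 300 µg/mouse in 200 µl PBS) followed IV twice weekly for 2 weeks. At 13 days, serum human IFNγ was measured. Paraffin tumor sections (pH 6 retrieval) were immunostained for CD45, activated CD56, CD8 and cleaved caspase-3, and 5 fields/slide on 5 slides were quantified.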
# [6] = system: CD45 signaling pathway; assay: Protein phosphorylation by western blot in fresh PBMCs from TNBC patients; assay type: cell-based, human; conditions: fresh PBMCs from 5 TNBC patients, C24D 5 to 60 minutes, mean ± SD
# Procedure, shortened: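 PBMCs were lysed in buffer containing phosphatase inhibitors (NaF, Na3VO4, β-glycerophosphate), freeze-thawed once and cleared at 14,000 rpm. Lysates were run on 10% SDS-PAGE and blotted for phospho-Lck Y505, phospho-Lck Y394, phospho-VAV-1 Y174 and phospho-ZAP70 Y493, with GAPDH as loading control. Bands were quantified by infrared imaging, normalized to control, and reported as mean ± SD.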
# [7] = system: CD45 signaling pathway; assay type: cell-based, human; conditions: incubated with C24D for 5 to 24 hours, 5 separate experiments
# [8] = target: T2, CD45 receptor (Homo sapiens, UniProt P08575); assay type: in vitro ADME; conditions: 1.5 μM C24D, 3 hours after adding, ELISA read-out
# T2 sequence (P08575 26-1306): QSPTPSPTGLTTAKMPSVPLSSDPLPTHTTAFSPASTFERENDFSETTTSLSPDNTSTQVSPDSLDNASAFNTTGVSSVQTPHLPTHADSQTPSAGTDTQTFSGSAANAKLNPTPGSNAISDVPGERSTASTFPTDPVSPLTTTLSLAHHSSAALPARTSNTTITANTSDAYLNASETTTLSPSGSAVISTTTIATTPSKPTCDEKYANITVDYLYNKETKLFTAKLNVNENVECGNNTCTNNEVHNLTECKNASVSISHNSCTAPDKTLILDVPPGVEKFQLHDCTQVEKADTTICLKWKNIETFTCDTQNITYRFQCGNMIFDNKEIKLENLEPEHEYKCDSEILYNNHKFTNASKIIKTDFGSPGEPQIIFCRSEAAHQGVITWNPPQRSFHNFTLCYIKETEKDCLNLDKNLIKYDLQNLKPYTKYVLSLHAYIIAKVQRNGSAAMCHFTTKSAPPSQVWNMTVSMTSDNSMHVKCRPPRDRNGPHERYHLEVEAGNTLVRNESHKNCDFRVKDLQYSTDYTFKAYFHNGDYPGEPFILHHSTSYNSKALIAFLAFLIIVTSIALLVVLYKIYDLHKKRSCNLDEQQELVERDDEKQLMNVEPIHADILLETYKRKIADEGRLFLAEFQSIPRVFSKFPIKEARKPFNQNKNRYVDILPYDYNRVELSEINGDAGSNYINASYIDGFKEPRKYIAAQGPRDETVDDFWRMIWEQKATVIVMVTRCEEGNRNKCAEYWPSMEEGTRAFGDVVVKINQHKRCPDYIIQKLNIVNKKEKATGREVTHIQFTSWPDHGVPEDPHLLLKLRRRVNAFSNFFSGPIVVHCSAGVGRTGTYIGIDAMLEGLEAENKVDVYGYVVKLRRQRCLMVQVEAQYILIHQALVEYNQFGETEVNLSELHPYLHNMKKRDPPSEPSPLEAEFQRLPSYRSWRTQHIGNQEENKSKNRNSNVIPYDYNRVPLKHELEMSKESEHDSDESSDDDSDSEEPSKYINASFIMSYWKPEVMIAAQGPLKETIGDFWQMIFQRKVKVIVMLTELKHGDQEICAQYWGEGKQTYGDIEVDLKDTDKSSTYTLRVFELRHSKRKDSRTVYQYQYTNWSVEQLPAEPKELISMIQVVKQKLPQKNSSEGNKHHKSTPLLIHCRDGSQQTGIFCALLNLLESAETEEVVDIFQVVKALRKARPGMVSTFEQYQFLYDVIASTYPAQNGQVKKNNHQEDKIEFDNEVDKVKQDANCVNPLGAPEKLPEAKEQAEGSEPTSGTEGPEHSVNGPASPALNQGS
# [9] = target: T1, CD45 receptor; assay: FACS analysis of C24D binding to PBMC sub-populations
# [10] = system: CD45 signaling pathway; assay: CD45 signal transduction by intracellular FACS, PBMC/MDA-MB-231 co-cultures; assay type: cell-based, human; conditions: PBMCs co-cultured with MDA-MB-231 for 24hs, C24D for 15 minutes
# Procedure, shortened: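 PBMCs (2x10^6/ml, RPMI with 5% AB serum) were co-cultured for 24 h at 37°C, 5% CO2 with MDA-MB-231 cells pre-plated overnight (4x10^5/2 ml). Test compound was then added for 15 minutes. Phosphorylation was read by FACS in live PBMCs and normalized to the scrambled-peptide control.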
# [11] = system: PBMCs co-cultured with MCF-10A; assay: Cytokine secretion in co-cultures of MCF-10A normal breast cells and PBMCs; assay type: cell-based, human; conditions: MCF-10A/PBMC co-culture after C24D, n = 3
# Procedure, shortened: (§1)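 Target cells (MDA-MB-231, MDA-MB-468 or DMEM/10% FCS-grown MCF-10A; 4x10^5/2 ml) were plated overnight. PBMCs (2x10^6/ml, RPMI with 5% AB serum) were added, with test compound added at once (0.1–60 µg/ml) and scrambled peptide as control, at 37°C, 5% CO2. Supernatants were cleared (1200 rpm, 10 min) and stored at −80°C. IFNγ, TNFα, IL-2 and IL-1β were measured by ELISA.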
# [12] = system: PBMCs co-cultured with MDA-MB-231; assay: Cytokine secretion by ELISA in supernatants of PBMC/MDA-MB-231 co-cultures; assay type: cell-based, human
# Procedure, shortened: as §1
# [13] = system: CD45 signaling pathway; assay: CD45 signal transduction by western blot, PBMC/MDA-MB-231 co-cultures; assay type: cell-based, human; conditions: 10 µg/ml, n = 9, p <0.27
# [14] = Stability in human whole blood; assay type: in vitro ADME
# [15] = 10 μg/ml C24D added to co-cultures
# [16] = 10 μg/ml C24D, PBMCs from 11 healthy female donors, mean ± SD
substance,measurement,setting,value
"CG-PPRIHPLKRISRTRLPRLHRPFHIS [S-C24D, reference compound]",spontaneous cell apoptosis (killing) of MCF-10A cells,[1],7.25 ± 2.34%
same,IFN-γ in supernatants of co-cultures with blocked CD45 receptor,[2],108 ± 20 pg/mL
same,effect on MDA-MB-231 tumor cells in the absence of PBMCs,[3],no effect
I: CGHHLLRPRRRKRPHSIPTPILIFRSP / II: CGHHLLRPRRRKRPHSIPTPILIFRSP (disulfide I:1-II:1) [C24D],CD57 expression,[4]; [15],not influenced
same,percentage of NKG2D+ and CD45RO+ cells,[4]; [15],not influenced
same,percentage of CD4+/CD69+ cells,[4]; [16],4.1 ± 1.58%
same,percentage of CD8+/CD69+ cells,[4]; [16],33.23%
same,tumor cell apoptosis (Cleaved Caspase-3 immunofluorescence),[5]; 60 μg (p <0.0013) and 300 μg (p <0.049) per mouse,significant increase
same,increase in human IFN-γ secretion in serum versus S-C24D group,[5]; 60 μg per mouse,68%
same,increase in human IFN-γ secretion in serum versus S-C24D group,[5]; 300 μg per mouse,82%
same,infiltration of human CD45+ cells in the tumor (immunofluorescence),"[5]; 60 and 300 μg doses vs S-C24D, p <0.015 and p <0.023",significantly induced
same,tumor-infiltrating NK (activated CD56+) cells (immunofluorescence),"[5]; 60 or 300 μg per mouse, p <0.011 and p <0.042",significant increase
same,tumor-infiltrating human CD8 T cells (immunofluorescence),"[5]; 60 or 300 μg per mouse, p <0.07 and p <0.1",non-significant
same,spontaneous cell apoptosis (killing) of MCF-10A cells,[1],6.47 ± 0.94%
same,killing in MCF-10A and PBMCs co-cultures,[1]; treatment with C24D,failed to induce killing
same,IFN-γ in supernatants of co-cultures with blocked CD45 receptor,[2],107 ± 27 pg/mL
same,"phosphorylation of Lck Y394 after addition of C24D, normalized to control",[6],117.4 ± 36.2%
same,"phosphorylation of Lck Y505 after addition of C24D, normalized to control",[6],79.2 ± 3.6%
same,"phosphorylation of VAV-1 after addition of C24D, normalized to control",[6],88.4 ± 26.9%
same,"phosphorylation of ZAP70 Y493 after addition of C24D, normalized to control",[6],116.4 ± 10.4%
same,"Lck, ZAP70 and VAV-1 activation in fresh PBMCs from healthy donors in the absence of tumors",[7],no effect
same,decrease of binding to CD45 in the presence of human plasma,[8],20%
same,tumor apoptosis seen by microscope in PBMC/MDA-MB-231 co-cultures,[3]; PBMCs from healthy donors,massive tumor apoptosis
same,effect on MDA-MB-231 tumor cells in the absence of PBMCs,[3],no effect
same,percentage of C24D binding to CD16 after exposure to tumor cells,[9],not affected
same,leukocyte sub-populations that bound C24D,"[9]; PBMCs from healthy female donors, C24D conjugated to Alexa-488 dye","all 9 of the tested T, NK and monocyte sub-populations bound C24D"
same,percentage of CD45+ gated PBMCs that bind C24D (double staining),[9]; anti CD45 monoclonal antibody (CD45-APC) and C24D-Alexa-488 conjugated peptide,100%
same,effect of C24D treatment on C24D binding to CD8 and NKG2D sub-populations exposed to MDA-MB-231,[9]; p <0.05,reversed the decrease
same,phosphorylation of Y394 in Lck,[10]; n = 3,increase
same,increase of the phosphorylation of VAV-1 versus control,"[10]; n = 3, mean ± SD",36.2 ± 4.0%
same,increase of the phosphorylation of Y493 in ZAP70 versus control,"[10]; n = 3, mean ± SD",50.13 ± 10.2%
same,TNF-α concentration,[11],5.6 ± 0.2 pg/mL
same,increase in secretion of IL-2,"[12]; C24D 4–6 days, MDA-MB-231/PBMC co-cultures, n = 7, p < 0.0007",92.2%
same,increase in secretion of TNF-α,"[12]; C24D 4–6 days, MDA-MB-231/PBMC co-cultures, n = 7, p < 0.04",98%
same,increase in secretion of IFN-γ,"[12]; C24D 4–6 days, MDA-MB-231/PBMC co-cultures, n = 8, p <0.03",90%
same,"cytokine secretion (IFNγ, IL-2, TNFα, IL-1β) in PBMCs alone","[12]; C24D added to PBMCs alone, no tumor cells",No effect
same,secretion of IL-1β by monocytes,[12]; C24D added to co-cultures,non-significant effect
same,phosphorylation of Lck Y394,[13],"increased, but not significant statistically"
same,half-life,[14],2.75 h
